In data set [1] the test system is Staphylococcus aureus. As to the kind of experiment: Antibacterial activity against methicillin-resistant Staphylococcus aureus NRS119 after 20 hrs by broth microdilution assay. The data set is classed as functional. The conditions noted are these: NRS119, 20 h. In short, it runs like this:
(§1)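 Broth microdilution per CLSI in cation-adjusted Mueller Hinton broth. Compounds serially diluted, in triplicate. Incubation at 37 °C for at least 20 hours. MIC taken as the lowest concentration with no visible bacterial growth.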
(In broth dilution the organism is exposed to a series of concentrations in liquid medium.)

Data set [2] concerns Staphylococcus aureus. As to the kind of experiment: Antibacterial activity against methicillin-resistant Staphylococcus aureus NRS123 (USA400) after 20 hrs by broth microdilution assay. The format is functional. In short, it runs like this:
as §1

In data set [3] the test system is Staphylococcus aureus. As to the kind of experiment: Antibacterial activity against vancomycin-resistant Staphylococcus aureus VRS10 after 20 hrs by broth microdilution assay. The data set is classed as functional. The settings on record: VRS10, 20 h. In short, it runs like this:
as §1

In data set [4] the test system is Staphylococcus aureus. As to the kind of experiment: Bactericidal activity against methicillin resistant vancomycin-resistant Staphylococcus aureus VRS10 up to 18 hrs by broth microdilution assay. The conditions noted are these: VRS10, 18 h, read-out: MBC99.9. The format is functional.
Data set [5] has as its system Staphylococcus aureus. Briefly: Antibacterial activity against vancomycin-resistant Staphylococcus aureus VRS11a after 20 hrs by broth microdilution assay. The format is functional. In short, it runs like this:
as §1

For data set [6], the system named is Staphylococcus aureus. As to the kind of experiment: Antibacterial activity against vancomycin-resistant Staphylococcus aureus VRS12 after 20 hrs by broth microdilution assay. The data set is classed as functional. The settings on record: VRS12, 20 h. In short, it runs like this: as §1
In data set [7] the test system is Staphylococcus aureus. Briefly: Potency index, ratio of vancomycin MIC to compound MIC for antibacterial activity against vancomycin-resistant Staphylococcus aureus VRS10. The format is functional.
Data set [8] has as its system Staphylococcus aureus. As to the kind of experiment: Potency index, ratio of vancomycin MIC to compound MIC for antibacterial activity against vancomycin-resistant Staphylococcus aureus VRS11a. The data set is classed as functional.
The test system of data set [9] is Staphylococcus aureus. Briefly: Potency index, ratio of vancomycin MIC to compound MIC for antibacterial activity against vancomycin-resistant Staphylococcus aureus VRS12. The format is functional.
For data set [10], the system named is Staphylococcus aureus. As to the kind of experiment: Ratio of MBC to MIC for methicillin-resistant Staphylococcus aureus NRS107. The format is functional. In short, it runs like this: (§2)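 MBC/MIC ratio. […] MBC by plating no-growth wells onto tryptic soy agar at 37 °C for at least 18 h; taken as the concentration giving 99.9% growth inhibition.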
The test system of data set [11] is Staphylococcus aureus. Briefly: Ratio of MBC to MIC for methicillin-resistant Staphylococcus aureus NRS119. The data set is classed as functional. In short, it runs like this:
as §2

The subject of data set [12] is Staphylococcus aureus. As to the kind of experiment: Ratio of MBC to MIC for vancomycin-resistant Staphylococcus aureus VRS10. The format is functional. The essentials:
as §2

Data set [13] relates to Staphylococcus aureus. Briefly: Ratio of MBC to MIC for vancomycin-resistant Staphylococcus aureus VRS12. The format is functional. The essentials: as §2
Data set [14] concerns Staphylococcus aureus. Briefly: Bactericidal activity against methicillin-resistant Staphylococcus aureus NRS123 (USA400) at 4 times MIC after 24 hrs by time kill assay. The format is functional, organism-based.
Data set [15] has as its system Staphylococcus aureus. As to the kind of experiment: Antibacterial activity against methicillin-resistant Staphylococcus aureus NRS123 (USA400) infected in mouse J774 cells at 8 ug/ml after 24 hrs. The format is functional, organism-based. In short, it runs like this: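 J774 macrophages grown in DMEM with 10% FBS at 37 °C, 5% CO2. Infected with USA400 at MOI ~100:1 for 1 h, then washed with gentamicin 50 μg/mL. Treated in triplicate wells for 24 h, washed with gentamicin again and lysed with 0.1% Triton X-100. Lysate plated on tryptic soy agar for 18–22 h; CFU/mL counted.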

Data set [16] concerns the target T1, Undecaprenyl-diphosphatase (Escherichia coli (strain K12), UniProt P60932).
T1 sequence (P60932 whole entry): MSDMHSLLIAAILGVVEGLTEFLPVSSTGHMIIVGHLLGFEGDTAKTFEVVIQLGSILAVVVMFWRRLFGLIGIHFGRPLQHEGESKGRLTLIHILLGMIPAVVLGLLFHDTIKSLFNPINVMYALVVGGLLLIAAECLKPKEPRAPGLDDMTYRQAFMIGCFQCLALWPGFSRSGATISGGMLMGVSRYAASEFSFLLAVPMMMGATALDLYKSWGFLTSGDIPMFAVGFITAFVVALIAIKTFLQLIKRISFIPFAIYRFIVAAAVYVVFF
As to the kind of experiment: Inhibition of Escherichia coli UPPP expressed in Escherichia coli C41(DE3) using FPP as substrate preincubated for 15 mins followed by substrate addition measured after 20 mins by malachite green assay.

The target of data set [17] is T2, Ditrans,polycis-undecaprenyl-diphosphate synthase ((2E,6E)-farnesyl-diphosphate specific) (Escherichia coli (strain K12), UniProt P60472).
T2 sequence (P60472 whole entry): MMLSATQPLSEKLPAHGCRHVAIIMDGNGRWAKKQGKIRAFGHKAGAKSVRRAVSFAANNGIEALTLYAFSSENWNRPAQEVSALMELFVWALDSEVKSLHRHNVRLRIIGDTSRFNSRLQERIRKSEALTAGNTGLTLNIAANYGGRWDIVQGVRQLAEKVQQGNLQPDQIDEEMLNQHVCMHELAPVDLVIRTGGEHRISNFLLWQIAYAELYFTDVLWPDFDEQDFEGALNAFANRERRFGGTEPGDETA
As to the kind of experiment: Inhibition of Escherichia coli UPPS using IPP and FPP as substrate preincubated for 30 mins followed by substrate addition measured after 20 mins by malachite green phosphate assay.

The subject of data set [18] is Staphylococcus aureus. Briefly: Inhibition of UPPS/UPPP in vancomycin-resistant Staphylococcus aureus VRS10 assessed as potentiation of vancomycin-induced antibacterial activity by measuring fold reduction in vancomycin MIC at 0.5 times MIC preincubated for 30 mins followed by vancomycin addition measured after 20 to 22 hrs by broth microdilution assay relative to control. The essentials:
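VRS10 suspension pre-exposed to compound at ½ × MIC for 30 min at room temperature. […] Incubation at 37 °C for 20–22 h before the MIC was read; untreated bacteria served as control.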

The next data set has as its system Rattus norvegicus. Briefly: AUC in Sprague-Dawley rat at 2 uM administered as single iv bolus dose by LC-MS/MS analysis. The format is ADME, organism-based. The conditions noted are these: in vivo. The essentials: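 Male naïve Sprague-Dawley rats (three animals) received an IV bolus of a 2 μM solution. EDTA-K2 blood was sampled over 12 h post dose. Plasma was protein-precipitated with acetonitrile and quantified by LC/MS/MS. Parameters came from two-compartmental pharmacokinetic analysis.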

For data set [19], the system named is Staphylococcus aureus. Briefly: Antibacterial activity against methicillin-resistant Staphylococcus aureus USA300 in neutropenic Balb/c mouse thigh infection model assessed as reduction in bacterial burden in thigh at 20 mg/kg, ip administered twice at 2 and 12 hrs post infection and measured at 24 hrs post infection relative to control. The format is functional. Also on record: scale not given: the % may be the effect or the level left. The essentials: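 Female BALB/c mice, 6–8 weeks old, n=5, made neutropenic with i.p. cyclophosphamide 150 and 100 mg/kg on days −4 and −1. Right thigh injected with 100 μL of 5.35×10^7 CFU/mL USA300. […] Thighs harvested at 24 h and counted as CFU/g on mannitol salt agar.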

The test system of data set [20] is Mus musculus. As to the kind of experiment: Induction of inflammation in Balb/c mouse infected with methicillin-resistant Staphylococcus aureus USA300 assessed as redness around wounded skin area at 2% administered topically twice daily for 5 consecutive days measured 12 hrs post last dose relative to control. The data set is classed as organism-based. The conditions noted are these: in vivo, topical_or_ocular. In short, it runs like this: (§3)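 Female Balb/c mice, 8 weeks old, n=5 per group. Intradermal injection of 40 μL of 1.32×10^9 CFU/mL USA300; a wound formed by ~66 h. Treated topically with a 2% suspension in petroleum jelly twice daily for 5 days; the vehicle group served as control. Wounds excised 12 h after the last dose, homogenized in PBS and plated on mannitol salt agar; sites also observed for redness and swelling.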

Data set [21] concerns Mus musculus. Briefly: Induction of inflammation in Balb/c mouse infected with methicillin-resistant Staphylococcus aureus USA300 assessed as swelling around wounded skin area at 2% administered topically twice daily for 5 consecutive days measured 12 hrs post last dose. The data set is classed as organism-based. The conditions noted are these: in vivo, topical_or_ocular. In short, it runs like this:
as §3

Each structure is given as a SMILES string. Converted amounts (≈) assume the structure as drawn. The source made the active and inactive calls.

As a reminder, the MIC is the smallest concentration in the dilution series that meets the test's criterion for growth inhibition. Broadly, the IC50 is the concentration that inhibits the measured activity by half. What is called AUC is concentration integrated over time. For the compound `C/C(=N\NC(=N)N)c1sc(-c2ccc(C#CC3CC3)cc2)nc1C`, the MIC against Staphylococcus aureus [1], with Staphylococcus aureus [2], in the data set with Staphylococcus aureus [3], in the data set on Staphylococcus aureus [5] and in the data set with Staphylococcus aureus [6] was 2 µg/mL (≈ 5.93 µM) throughout. For the same compound, the MBC with Staphylococcus aureus [4] was 4 µg/mL (≈ 11.9 µM). The Ratio in the data set on Staphylococcus aureus [7] was over 100; with Staphylococcus aureus [8] it was over 100; with Staphylococcus aureus [9], 8; in the data set with Staphylococcus aureus [10], “<=3”; with Staphylococcus aureus [11] it was “<=3”; in the data set on Staphylococcus aureus [12], “<=3”. For the same compound, the Ratio result in the data set with Staphylococcus aureus [13] is “<=3”. The outcome with Staphylococcus aureus [14] was Active. Also, in the data set on Staphylococcus aureus [15], the result was inactive. In addition, the IC50 in [16] came out at 8.1 µM; in data set [17], 38 µM. Also, in the data set on Staphylococcus aureus [18], the fold change (FC) turned out to be 512. This compound also had an AUC with Rattus norvegicus of 690 ng·h/mL. The Activity with Staphylococcus aureus [19] was 77%; with Mus musculus [20] it was “Non-Toxic”; with Mus musculus [21], “Non-Toxic”.

(Values after ChEMBL document CHEMBL4196022, “Alkynyl-containing phenylthiazoles: Systemically active antibacterial agents effective against methicillin-resistant Staphylococcus aureus (MRSA)” (Eur J Med Chem, 2018).)
